This excerpt belongs to a sample that is enriched for hits.
IDH1 mut inh: IDH1 R132H (human) inhibition; O75874; IDH1 R132H reductase, diaphorase/resazurin fluorescence, 60 min; inhibition, % at 10 µM; 70,000 tested, 0.18% active; AID 624101; in the data active = inhibition above about 34%; inconclusive = no clear call, values can overlap the other calls; inactive = below about 11%
T cruzi growth-1: inhibitors of T. cruzi proliferation. T. cruzi beta-gal in NIH3T3, GalScreen luminescence, 90 h. inhibition, % at 8.34 µM. 77,000 tested, 5.9% active;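 active = mean inhibition above about 93%, with at least 55% of replicates each passing it, limit read from the data, passing the limit was not always enough; inconclusive = only one of those two conditions holds; inactive = neither condition holds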
KDM4C inh: inhibitors of human demethylase GASC-1 KDM4C; Q9H3R0; GST-KDM4C 2-372, H3K9me3 peptide, LANCE TR-FRET; inhibition, % at 12.5 µM; 96,000 tested, 0.15% active;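 active = mean replicate inhibition above about 25%, with at least 55% of replicates also reaching it, limit read from the data, passing the limit was not always enough; inconclusive = only one of those two conditions met; inactive = neither condition met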
Target sequence (Q9H3R0 2-372 limits assumed): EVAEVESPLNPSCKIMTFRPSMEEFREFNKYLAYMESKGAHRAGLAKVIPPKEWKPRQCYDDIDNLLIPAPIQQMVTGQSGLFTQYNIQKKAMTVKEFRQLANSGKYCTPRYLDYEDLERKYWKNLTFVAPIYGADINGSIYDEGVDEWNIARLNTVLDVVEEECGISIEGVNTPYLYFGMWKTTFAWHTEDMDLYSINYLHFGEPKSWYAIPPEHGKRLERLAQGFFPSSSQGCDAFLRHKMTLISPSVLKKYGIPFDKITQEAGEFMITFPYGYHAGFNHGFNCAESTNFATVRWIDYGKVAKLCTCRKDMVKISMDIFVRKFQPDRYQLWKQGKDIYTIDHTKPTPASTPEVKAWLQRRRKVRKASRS
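Material: GST-tagged GASC-1 (JMJD2C) catalytic fragment, aa 2-372 / Quantity: enzyme final amount 10 nM / Medium: HEPES buffer, pH 7.5, plus ascorbate / Doses: one test concentration per compound / Incubation: 30 min reaction, 60 min detection, RT / Measured by: LANCE TR-FRET / Read-out: inhibition from TR-FRET ratio decrease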
T cruzi growth-2: blocks T. cruzi growth in NIH3T3 host cells; shares compounds with T cruzi growth-1; T. cruzi beta-gal in NIH3T3, GalScreen luminescence, 90 h; inhibition, % at 8.35 µM; 5,600 tested, 72% active; AID 651739;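 active = mean replicate inhibition above about 95% and at least 55% of replicates individually reaching it, limit read from the data; inconclusive = only one of the two criteria is met; inactive = neither criterion is met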
T cruzi growth-3: inhibitors of T. cruzi proliferation; shares compounds with T cruzi growth-1; T. cruzi beta-gal in NIH3T3, GalScreen luminescence, 90 h; inhibition, % at 2.09 µM; 5,600 tested, 21% active; AID 651740;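 active = mean inhibition above about 95%, with at least 55% of replicates also reaching it, limit read from the data; inconclusive = meets just one of the two conditions; inactive = meets neither condition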
3T3 cytotox: cytotoxicity in mouse NIH/3T3 fibroblasts | shares compounds with T cruzi growth-1 | NIH/3T3 viability, CellTiter-Glo ATP luminescence, 90 h | cytotoxicity (signal decrease), % at 8.35 µM | 5,600 tested, 14% active;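 active = mean signal decrease across replicates above about 35% based on untreated-well scatter, with enough replicates individually passing, limit read from the data; inconclusive = no rule stated though some were filed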
3T3 cytotox 2: NIH/3T3 (mouse) viability loss; NIH/3T3 viability, CellTiter-Glo ATP luminescence, 90 h; AID 651744; shares compounds with T cruzi growth-1; inhibition, % at 24.9 µM; 5,600 tested, 56% active;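 active = mean loss of cell viability signal at or above a set limit, and enough replicates individually reaching it; inconclusive = meets only the mean limit or only the replicate share; inactive = meets neither condition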
A number is an active result; i = inactive; ? = inconclusive; nt = not tested or not shown.

SMILES	IDH1 mut inh	T cruzi growth-1	KDM4C inh	T cruzi growth-2	T cruzi growth-3	3T3 cytotox	3T3 cytotox 2
CC(C)C#Cc1ccc2c(c1)O[C@H](CN(C)C(=O)Nc1ccccc1)[C@@H](C)CN([C@@H](C)CO)S2(=O)=O	nt	nt	i	nt	nt	nt	nt
C[C@@H]1CCCCO[C@@H](CN(C)C(=O)NC2CCCCC2)[C@H](C)CN([C@@H](C)CO)C(=O)c2cc(NS(=O)(=O)c3ccccc3)ccc2O1	i	?	i	nt	nt	nt	nt
C[C@H](CO)N1C[C@H](C)[C@H](CN(C)S(=O)(=O)c2ccc(Cl)cc2)OCCCC[C@H](C)Oc2ccc(NC(=O)Nc3ccc4c(c3)OCO4)cc2C1=O	nt	104	i	103	102	i	i
C[C@H]1CN([C@@H](C)CO)C(=O)c2cccc(NS(=O)(=O)c3ccccc3)c2O[C@H]1CN(C)Cc1ccc(Oc2ccccc2)cc1	i	i	i	nt	nt	nt	nt
CCC(Sc1nnc(-c2ccc(NC(C)=O)cc2)n1C)C(=O)Nc1ccc(Cl)cc1 (stereo unspecified)	i	nt	nt	nt	nt	nt	nt
CC(C)CC#Cc1ccc2c(c1)O[C@H](CN(C)C(=O)c1ccccc1)[C@@H](C)CN([C@H](C)CO)S2(=O)=O	i	nt	i	nt	nt	nt	nt
CCCN(C)C[C@H]1Oc2cc(C#C[C@@H](C)O)ccc2S(=O)(=O)N([C@H](C)CO)C[C@H]1C	i	i	i	nt	nt	nt	nt
CCc1csc(N2[C@H](CO)[C@H](c3ccc(-c4ccc(F)cc4)cc3)[C@@H]2C#N)n1	nt	98.4	i	108.4	i	i	90.6
CCCC#Cc1ccc2c(c1)O[C@H](CN(C)S(C)(=O)=O)[C@@H](C)CN([C@@H](C)CO)S2(=O)=O	i	i	i	nt	nt	nt	nt
C[C@H]1CN([C@@H](C)CO)C(=O)c2cc(NS(=O)(=O)c3ccc(F)cc3)ccc2O[C@@H]1CN(C)C	i	i	i	nt	nt	nt	nt
COc1ccc(NC(=O)CSc2nnc3c4c5c(sc4nc(-c4ccccc4)n23)CCC5)cc1	i	nt	nt	nt	nt	nt	nt
C[C@H]1CN([C@@H](C)CO)C(=O)c2cc(NS(=O)(=O)c3ccc(Cl)cc3)ccc2O[C@@H]1CN(C)Cc1ccc(-c2ccccc2)cc1	i	111	i	103	i	i	104
Cc1noc(C)c1S(=O)(=O)N(C)C[C@@H]1OCCCC[C@@H](C)Oc2ccc(NS(=O)(=O)c3ccc(F)cc3)cc2C(=O)N([C@H](C)CO)C[C@H]1C	i	?	i	i	i	i	i
CCCC#Cc1ccc2c(c1)O[C@@H](CN(C)C(=O)C1CC1)[C@@H](C)CN([C@H](C)CO)S2(=O)=O	i	i	i	nt	nt	nt	nt
O=S(=O)(N[C@@H]1CCCN(Cc2cccc(OCCO)c2)C1)c1cc(Cl)ccc1Cl	i	nt	nt	nt	nt	nt	nt
CC(=O)Nc1ccc(C(=O)CSc2cc(C)c3ccccc3n2)cc1	i	nt	nt	nt	nt	nt	nt
C[C@H]1CCCCO[C@@H](CN(C)C(=O)Nc2ccc(C(F)(F)F)cc2)[C@@H](C)CN([C@@H](C)CO)C(=O)c2cc(NC(=O)CCC(F)(F)F)ccc2O1	nt	?	i	99	110	i	i
C[C@@H]1CCCCO[C@@H](CN(C)C(=O)c2ccccc2)[C@H](C)CN([C@@H](C)CO)C(=O)c2cc(NS(=O)(=O)c3cccs3)ccc2O1	nt	i	i	nt	nt	nt	nt
COc1ccc(NC(=S)N(C)Cc2c(C)nn(C)c2C)c(OC)c1	i	nt	nt	nt	nt	nt	nt
Nc1cc(N)nc(SCC(=O)Nc2cccc(C(F)(F)F)c2)n1	i	nt	nt	nt	nt	nt	nt
O=C(O)c1ccccc1Nc1nc(N2CCOCC2)nc(N2CCOCC2)n1	i	nt	nt	nt	nt	nt	nt
CC(C)C#Cc1ccc([C@H]2[C@@H](C#N)N(C(=O)C3CCC3)[C@H]2CO)cc1	nt	98	i	100	i	i	37
C[C@H](CO)N1C[C@H](C)[C@@H](CN(C)Cc2ccc(-c3ccccc3)cc2)Oc2ccc(NS(=O)(=O)c3ccccc3)cc2C1=O	i	i	i	nt	nt	nt	nt
CCOC(=O)c1c(-c2ccccc2)csc1NC(=O)c1cccc(OC(C)=O)c1	i	nt	nt	nt	nt	nt	nt
Cc1ccc(S(=O)(=O)N(C)C[C@@H]2Oc3cc(-c4cccc(F)c4)ccc3S(=O)(=O)N([C@H](C)CO)C[C@H]2C)cc1	i	104	i	i	i	69	47
SMILES	IDH1 mut inh	T cruzi growth-1	KDM4C inh	T cruzi growth-2	T cruzi growth-3	3T3 cytotox	3T3 cytotox 2
CN(C)C(=O)C[C@@H]1C=C[C@@H](NC(=O)C2CCOCC2)[C@H](CO)O1	nt	nt	i	nt	nt	nt	nt
C[C@@H]1CN([C@H](C)CO)C(=O)c2cccc(NC(=O)Nc3cccc4ccccc34)c2O[C@H]1CN(C)C(=O)Nc1cccc2ccccc12	nt	i	i	nt	nt	nt	nt
CO[C@@H](CN(C)C(=O)Nc1ccc(F)cc1)[C@H](C)CN(Cc1ccccc1Cl)[C@H](C)CO	i	i	i	nt	nt	nt	nt
COc1ccc(C#Cc2ccc([C@H]3[C@H](CO)N4CCCCN(Cc5ccncc5)C[C@@H]34)cc2)cc1	nt	89.6	i	108.6	i	49.5	105.0
Cc1ccccc1-c1ccc([C@H]2[C@H]3CN(C(=O)Cc4ccccn4)CC(=O)N3[C@H]2CO)cc1	nt	nt	i	nt	nt	nt	nt
C[C@H]1CN([C@@H](C)CO)C(=O)c2cc(/C=C/c3ccccc3)cnc2O[C@H]1CN(C)C(=O)c1cccc(F)c1	i	i	nt	nt	nt	nt	nt
Cc1cccc(N(CC(=O)Nc2ccc(Cl)cc2)S(C)(=O)=O)c1C	i	nt	nt	nt	nt	nt	nt
COc1ccccc1NC(=O)Nc1ccc2c(c1)OC[C@@H](C)N(Cc1ccccc1Cl)C[C@@H](C)[C@H](OC)CN(C)C2=O	i	127	i	104	112	i	i
C[C@@H]1CN([C@@H](C)CO)C(=O)Cc2cc(NS(=O)(=O)c3ccc(Cl)cc3)ccc2O[C@@H]1CN(C)C(=O)Nc1cccc2ccccc12	i	i	i	nt	nt	nt	nt
CN(C)C(=O)c1cccc(-c2ccc([C@H]3[C@H](CO)N4CCCCN(C(=O)C5CCC5)C[C@@H]34)cc2)c1	nt	102	i	99	?	i	i
O=C(NC[C@H]1N[C@H](CO)[C@@H]1c1ccc(C2=CCCCC2)cc1)c1cccc(F)c1	nt	i	i	nt	nt	nt	nt
O=C(CC1CC1)Nc1ccc2c(c1)[C@@H]1C[C@@H](CC(=O)N3CCCCC3)O[C@H](CO)[C@@H]1O2	i	110	i	i	i	i	i
CNC[C@H]1OCCCC[C@H](C)Oc2ccc(NC(=O)Nc3ccc4c(c3)OCO4)cc2C(=O)N([C@H](C)CO)C[C@@H]1C	nt	i	i	nt	nt	nt	nt
COc1ccc(NC(=O)Nc2cccc3c2O[C@@H](CN(C)Cc2ccc(Cl)c(Cl)c2)[C@H](C)CN([C@@H](C)CO)C3=O)cc1	i	116.4	i	99.2	102.0	i	53.0
COCC#Cc1ccc2c(c1)O[C@H](CN(C)C(=O)c1ccccc1)[C@@H](C)CN([C@H](C)CO)S2(=O)=O	nt	i	nt	nt	nt	nt	nt
